Test results: ChEMBL document CHEMBL5316351, “Development of a Covalent Inhibitor of c-Jun N-Terminal Protein Kinase (JNK) 2/3 with Selectivity over JNK1” (J Med Chem, 2023)
Activity calls are given as the source filed them. No cut-off for these calls is given here.

Key:
[1] = molecular target: T1, 1-phosphatidylinositol 3-phosphate 5-kinase (Homo sapiens, UniProt Q9Y2I7); test: Inhibition of wild type partial length human PIKFYVE (F1512 to C2098 residues) expressed in mammalian expression system at 1 uM by KinomeScan analysis
T1 sequence (Q9Y2I7 whole entry, the tested form may be a part): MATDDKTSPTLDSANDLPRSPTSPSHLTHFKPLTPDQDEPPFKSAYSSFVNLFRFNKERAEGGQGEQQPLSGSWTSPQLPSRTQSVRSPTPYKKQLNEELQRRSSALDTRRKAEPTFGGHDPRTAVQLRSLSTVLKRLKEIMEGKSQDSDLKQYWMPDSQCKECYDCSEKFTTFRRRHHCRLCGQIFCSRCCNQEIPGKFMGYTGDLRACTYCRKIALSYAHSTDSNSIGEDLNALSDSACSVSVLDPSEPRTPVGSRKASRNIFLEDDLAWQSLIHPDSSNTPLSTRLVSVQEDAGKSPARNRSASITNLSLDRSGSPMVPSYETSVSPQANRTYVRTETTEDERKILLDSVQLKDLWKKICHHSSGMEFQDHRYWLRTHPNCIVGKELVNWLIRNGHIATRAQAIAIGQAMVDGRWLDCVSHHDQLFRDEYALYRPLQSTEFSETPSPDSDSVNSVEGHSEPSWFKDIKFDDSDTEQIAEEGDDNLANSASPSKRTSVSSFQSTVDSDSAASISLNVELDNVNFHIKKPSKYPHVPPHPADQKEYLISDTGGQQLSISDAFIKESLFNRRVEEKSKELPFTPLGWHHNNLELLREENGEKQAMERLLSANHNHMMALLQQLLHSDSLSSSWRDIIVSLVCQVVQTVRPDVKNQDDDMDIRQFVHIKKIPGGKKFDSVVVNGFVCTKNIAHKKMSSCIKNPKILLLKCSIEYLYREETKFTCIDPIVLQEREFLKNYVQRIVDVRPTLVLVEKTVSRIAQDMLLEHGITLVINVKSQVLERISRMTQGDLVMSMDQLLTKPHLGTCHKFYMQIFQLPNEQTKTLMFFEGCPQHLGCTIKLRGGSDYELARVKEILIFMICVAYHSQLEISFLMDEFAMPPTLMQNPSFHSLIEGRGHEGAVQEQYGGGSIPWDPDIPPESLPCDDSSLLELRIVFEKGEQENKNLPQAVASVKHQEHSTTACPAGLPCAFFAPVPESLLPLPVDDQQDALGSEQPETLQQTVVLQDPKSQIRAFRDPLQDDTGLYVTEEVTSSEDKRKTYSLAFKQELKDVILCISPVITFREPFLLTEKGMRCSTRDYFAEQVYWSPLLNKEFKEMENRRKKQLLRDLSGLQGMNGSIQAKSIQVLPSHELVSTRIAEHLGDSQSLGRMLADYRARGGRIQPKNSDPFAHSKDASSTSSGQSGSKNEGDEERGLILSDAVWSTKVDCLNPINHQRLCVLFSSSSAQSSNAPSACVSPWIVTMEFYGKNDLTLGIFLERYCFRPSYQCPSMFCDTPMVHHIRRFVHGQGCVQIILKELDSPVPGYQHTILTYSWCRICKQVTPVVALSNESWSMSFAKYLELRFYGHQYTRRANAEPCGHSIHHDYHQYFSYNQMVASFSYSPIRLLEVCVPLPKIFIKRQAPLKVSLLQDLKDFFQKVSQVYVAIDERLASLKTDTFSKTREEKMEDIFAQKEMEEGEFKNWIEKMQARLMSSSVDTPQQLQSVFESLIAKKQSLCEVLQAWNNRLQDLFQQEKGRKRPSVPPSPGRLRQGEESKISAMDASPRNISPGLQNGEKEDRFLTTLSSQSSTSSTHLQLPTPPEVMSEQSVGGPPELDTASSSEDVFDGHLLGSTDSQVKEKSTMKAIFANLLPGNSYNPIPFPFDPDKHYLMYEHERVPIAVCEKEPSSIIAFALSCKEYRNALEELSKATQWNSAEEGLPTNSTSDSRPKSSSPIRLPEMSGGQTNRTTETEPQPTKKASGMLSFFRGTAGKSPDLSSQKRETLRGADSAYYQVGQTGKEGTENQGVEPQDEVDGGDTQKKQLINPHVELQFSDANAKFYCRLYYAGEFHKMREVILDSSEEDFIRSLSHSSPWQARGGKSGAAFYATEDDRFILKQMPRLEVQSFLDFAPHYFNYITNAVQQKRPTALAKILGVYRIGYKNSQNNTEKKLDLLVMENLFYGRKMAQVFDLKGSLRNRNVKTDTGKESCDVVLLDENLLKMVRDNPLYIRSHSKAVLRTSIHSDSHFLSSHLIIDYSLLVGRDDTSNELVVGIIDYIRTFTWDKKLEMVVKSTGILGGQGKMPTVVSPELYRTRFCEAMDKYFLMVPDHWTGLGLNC
Summary of the method: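 KINOMEscan (ScanMAX) binding panel of >400 kinases, compound tested at 1 μM; reported as percent inhibition/score.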

[2] = molecular target: T1, 1-phosphatidylinositol 3-phosphate 5-kinase; test: Inhibition of PIKFYVE in human SUM159 cells at 1 uM by KiNativ Profiling analysis; type: cell-based; settings: SUM159PT
Summary of the method: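 SUM159 cells treated with 1 μM compound, collected, PBS-washed and frozen; lysates probed with ATP/ADP-biotin acyl probe labelling catalytic lysine (KiNativ); protection from labelling measured.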

[3] = Half life in human liver microsomes at 1 uM by LC-MS/MS analysis; type: ADME, Microsome
[4] = Half life in mouse liver microsomes at 1 uM by LC-MS/MS analysis; type: ADME, Microsome
[5] = GSH reactivity in potassium phosphate buffer at pH 7.4 assessed as half life at 1 uM by LC-MS/MS analysis; type: ADME; settings: pH 7.4, 1 µM
[6] = molecular target: T2, Mitogen-activated protein kinase 9 (Homo sapiens, UniProt P45984); test: Inhibition of JNK2 in human MM1.S cells at 1 uM by KiNativ Profiling analysis; type: cell-based
T2 sequence (P45984 whole entry, looked up): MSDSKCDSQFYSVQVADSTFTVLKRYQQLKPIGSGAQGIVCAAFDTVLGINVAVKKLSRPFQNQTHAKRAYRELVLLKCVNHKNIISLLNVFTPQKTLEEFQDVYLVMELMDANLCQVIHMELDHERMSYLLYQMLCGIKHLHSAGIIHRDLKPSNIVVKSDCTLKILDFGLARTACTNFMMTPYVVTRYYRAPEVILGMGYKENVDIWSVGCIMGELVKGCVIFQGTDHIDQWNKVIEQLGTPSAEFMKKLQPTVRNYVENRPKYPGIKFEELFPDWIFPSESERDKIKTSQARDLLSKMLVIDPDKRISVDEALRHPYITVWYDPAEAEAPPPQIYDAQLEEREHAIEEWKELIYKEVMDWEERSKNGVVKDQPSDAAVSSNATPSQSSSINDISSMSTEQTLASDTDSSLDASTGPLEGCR
Summary of the method: (§1)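 MM.1S cells treated with 1 μM compound, collected, PBS-washed, frozen; KiNativ lysate profiling with ATP/ADP-biotin probe labelling conserved catalytic lysine.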

[7] = molecular target: T1, 1-phosphatidylinositol 3-phosphate 5-kinase; test: Inhibition of PIKFYVE in human MDA-MB-231 cells assessed as vacuole formation upto 4 uM measured after 3 days by bright field microscopy; type: cell-based; settings: time 3.0 day
Summary of the method: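 MDA-MB-231 cells (DMEM, 10% FBS) seeded, next day treated with inhibitor or DMSO; after 3 days imaged by bright-field microscopy at 20× for vacuoles.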

[8] = molecular target: T3, Mitogen-activated protein kinase 14 (Homo sapiens, UniProt Q16539); test: Inhibition of Nano-Luc fused p38alpha (unknown origin) expressed in HEK293T cells pretreated for 3 hrs followed by K5-tarcer addition and measured after 1 hr by NanoBRET assay; type: cell-based; settings: time 4.0 hrs
T3 sequence (Q16539 whole entry, the tested form may be a part): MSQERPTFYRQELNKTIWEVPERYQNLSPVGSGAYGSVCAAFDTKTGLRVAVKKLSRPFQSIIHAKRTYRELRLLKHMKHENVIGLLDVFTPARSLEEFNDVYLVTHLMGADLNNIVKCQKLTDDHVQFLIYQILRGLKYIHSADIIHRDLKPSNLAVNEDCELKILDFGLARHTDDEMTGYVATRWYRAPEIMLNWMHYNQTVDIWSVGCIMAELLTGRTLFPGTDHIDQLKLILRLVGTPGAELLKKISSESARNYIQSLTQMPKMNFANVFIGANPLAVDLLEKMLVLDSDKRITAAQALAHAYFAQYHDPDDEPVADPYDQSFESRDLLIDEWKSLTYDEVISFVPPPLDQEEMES

[9] = molecular target: T2, Mitogen-activated protein kinase 9; test: Covalent binding affinity to JNK2 in human MM1.S cells at 500 nM incubated for 6 hrs by biotin-JNK-IN-7 probe based pull-down competition based analysis; type: cell-based
Summary of the method: (§2)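 MM.1S cells exposed to compound or DMSO 6 h; lysed in HEPES pH 7.4/NP-40 buffer; lysates incubated with 1 μM biotin-JNK-IN-7 overnight at 4 °C then 2 h room temperature; streptavidin pull-down 2–3 h at 4 °C; bound JNK1/JNK2 detected by western blot.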

[10] = molecular target: T4, Mitogen-activated protein kinase 8 (Homo sapiens, UniProt P45983); test: Covalent binding affinity to JNK1 in human MM1.S cells at 2 uM incubated for 6 hrs by biotin-JNK-IN-7 probe based pull-down competition based analysis; type: cell-based; summary of the method: as §2
T4 sequence (P45983 whole entry): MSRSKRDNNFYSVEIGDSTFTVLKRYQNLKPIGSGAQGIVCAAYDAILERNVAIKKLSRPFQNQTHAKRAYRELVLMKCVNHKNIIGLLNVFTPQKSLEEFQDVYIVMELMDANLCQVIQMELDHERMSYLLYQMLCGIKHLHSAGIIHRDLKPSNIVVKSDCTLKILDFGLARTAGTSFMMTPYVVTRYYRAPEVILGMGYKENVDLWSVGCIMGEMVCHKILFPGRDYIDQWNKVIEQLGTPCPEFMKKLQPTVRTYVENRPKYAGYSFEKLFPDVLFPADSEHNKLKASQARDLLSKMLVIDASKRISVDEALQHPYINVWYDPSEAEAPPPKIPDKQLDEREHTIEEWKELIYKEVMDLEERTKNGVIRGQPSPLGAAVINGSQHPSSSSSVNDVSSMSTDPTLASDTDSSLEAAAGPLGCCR

MM1.S [11] = test: Antiproliferative activity against human MM1.S cells assessed as inhibition of cell growth rate measured after 72 hrs by CellTiter-Glo luminescent assay; type: functional
MM1.S [12] = test: Induction of apoptosis in human MM1.S cells assessed as increase in PARP cleavage at 0.5 to 2.5 uM incubated for 24 hrs by immunoblot analysis; type: functional, cell-based; settings: dose 0.5-2.5 µM
MM1.S [13] = test: Induction of apoptosis in human MM1.S cells assessed as increase in caspase-3 cleavage at 0.5 to 2.5 uM incubated for 24 hrs by immunoblot analysis; type: functional, cell-based; settings: dose 0.5-2.5 µM
MM1.S [14] = test: Induction of apoptosis in human MM1.S cells at 250 nM by AnnexinV/PI staining based flow cytometry; type: functional, cell-based
[15] = Antiproliferative activity against wild type human ANBL-6 cells assessed as inhibition of cell growth incubated for 72 hrs by CellTiter-Glo luminescent assay; type: functional, cell-based; settings: ANBL-6, 72 h
[16] = Antiproliferative activity against Bortezomib-resistant human ANBL-6 cells assessed as inhibition of cell growth incubated for 72 hrs by CellTiter-Glo luminescent assay; type: functional, cell-based; settings: ANBL-6, 72 h
MM1.S [17] = test: Antiproliferative activity against human MM1.S cells overexpressing wild type JNK2 assessed as inhibition of cell growth rate measured after 72 hrs by CellTiter-Glo luminescent assay; type: functional, cell-based
MM1.S [18] = type: functional, cell-based; settings: Homo sapiens, time 72.0 hrs
MM1.S [19] = test: Antiproliferative activity against human MM1.S cells assessed as inhibition of cell growth rate pretreated for 1 hr with JNK2 inhibitor, CC930 followed by incubation with drug and measured after 72 hrs by CellTiter-Glo luminescent assay; type: functional, cell-based
Summary of the method: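 MM.1S cells seeded 4000 cells/well, pretreated with 10 μM CC930, then exposed to inhibitor for 72 h; CellTiter-Glo luminescence, GR values from GR calculator; three biological replicates.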

[20] = Antiproliferative activity against human HAP1 cells assessed as inhibition of cell growth incubated for 3 days by CellTiter-Glo luminescent assay; type: functional, cell-based; settings: HAP1, 72 h
[21] = Antiproliferative activity against human HAP1 cells transfected with sgGFP assessed as inhibition of cell growth incubated for 3 days by CellTiter-Glo luminescent assay; type: functional, cell-based; settings: HAP1, 72 h
[22] = Antiproliferative activity against JNK knock-out human HAP1 cells transfected with sgJNK#1 assessed as inhibition of cell growth incubated for 3 days by CellTiter-Glo luminescent assay; type: functional, cell-based; settings: HAP1, 72 h
[23] = Antiproliferative activity against JNK knock-out human HAP1 cells transfected with sgJNK#2 assessed as inhibition of cell growth incubated for 3 days by CellTiter-Glo luminescent assay; type: functional, cell-based; settings: HAP1, 72 h
[24] = molecular target: T4, Mitogen-activated protein kinase 8; test: Inhibition of His-tagged human recombinant JNK1 expressed in insect cells incubated for 1 hr in presence of ATP by Z'-Lyte assay relative to control; settings: Insect cell
[25] = molecular target: T2, Mitogen-activated protein kinase 9; test: Inhibition of His-tagged human recombinant JNK2 expressed in baculovirus expression system incubated for 1 hr in presence of ATP by Z'-Lyte assay relative to control
[26] = molecular target: Mitogen-activated protein kinase 10 (Homo sapiens) (UniProt P53779); test: Inhibition of GST-tagged human recombinant JNK3 expressed in insect cells incubated for 1 hr in presence of ATP by Z'-lyte assay relative to control; settings: Insect cell
Mitogen-activated protein kinase 10 (Homo sapiens), sequence (P53779 whole entry): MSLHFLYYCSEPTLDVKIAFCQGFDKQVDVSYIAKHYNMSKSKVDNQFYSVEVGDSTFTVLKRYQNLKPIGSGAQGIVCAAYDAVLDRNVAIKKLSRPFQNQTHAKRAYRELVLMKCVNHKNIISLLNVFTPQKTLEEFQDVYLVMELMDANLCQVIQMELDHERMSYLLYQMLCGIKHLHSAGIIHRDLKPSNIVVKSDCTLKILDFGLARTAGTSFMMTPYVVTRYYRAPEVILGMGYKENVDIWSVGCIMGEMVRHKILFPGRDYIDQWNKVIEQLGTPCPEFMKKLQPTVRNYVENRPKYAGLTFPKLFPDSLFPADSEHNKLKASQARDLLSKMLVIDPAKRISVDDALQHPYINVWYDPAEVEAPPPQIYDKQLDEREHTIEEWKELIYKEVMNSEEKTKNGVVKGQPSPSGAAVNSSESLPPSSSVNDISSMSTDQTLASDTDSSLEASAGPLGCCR

[27] = molecular target: T4, Mitogen-activated protein kinase 8; test: Inhibition of JNK1 in human MM1.S cells at 1 uM by KiNativ Profiling analysis; type: cell-based; summary of the method: as §1
[28] = molecular target: Mitogen-activated protein kinase 10 (Homo sapiens) (UniProt P53779); test: Inhibition of JNK3 in human MM1.S cells at 1 uM by KiNativ Profiling analysis; type: cell-based; summary of the method: as §1
[29] = molecular target: T3, Mitogen-activated protein kinase 14; test: Inhibition of GST-tagged human recombinant p38alpha expressed in Escherichia coli by Z'-LYTE assay

C[C@H]1CN(C(=O)c2ccc(NC(=O)/C=C/CN(C)C)cc2)C[C@H]1Nc1nccc(-c2c(-c3ccccc3)nn3ccccc23)n1
inhibition [1]: 44% | inhibition [2]: inactive | t1/2 [3]: 16 min | t1/2 [4]: 11 min | t1/2 [5]: 46 min | inhibition [6]: Active | inhibition [7]: inactive | inhibition [8]: Active | Activity [9]: Active | Activity [10]: Active | GR50 (MM1.S [11]): 200 nM | Activity (MM1.S [12]): Active | Activity (MM1.S [13]): Active | Activity (MM1.S [14]): Active | IC50 [15]: 120 nM | IC50 [16]: 96 nM | Activity (MM1.S [17]): Active | Activity (MM1.S [18]): Active | Activity (MM1.S [19]): Active | IC50 [20]: 529 nM | IC50 [21]: 976 nM | IC50 [22]: 1110 nM | IC50 [23]: 846 nM | Imax [24]: 85% | Imax [25]: 98% | Imax [26]: 68% | inhibition [27]: Active | inhibition [28]: Active | IC50 [29]: 15 nM
